Series [1] relates to Mus musculus. The series can be described thus: Antiinflammatory activity against xylene-induced ear edema in Kunming mouse assessed as edema weight at 20 mg/kg, po after 2 hrs relative to control. Type of series: functional. The procedure, abridged: (§1)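 Male Kunming mice (groups of 12; n = 11 per table footnote) were dosed orally as a suspension in 0.5% CMC, with CMC vehicle and positive control groups. After 30 min, 0.03 ml xylene went on both surfaces of the right ear, with the left ear as control. Mice were killed 2 h later. 7 mm ear punches were weighed, and edema was taken as right minus left weight. Groups were compared by one-way ANOVA, p < 0.05.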

Series [2] has as its system Mus musculus. As to the kind of experiment: Inhibition of xylene-induced ear edema in Kunming mouse at 30 mg/kg, po after 2 hrs relative to control. It counts as functional. The method in brief:
as §1

Series [3] deals with Mus musculus. As to the kind of experiment: Antiinflammatory activity against xylene-induced ear edema in Kunming mouse assessed as edema weight at 30 mg/kg, po after 2 hrs relative to control. Type of series: functional. The method in brief:
as §1

The subject of series [4] is Mus musculus. The series can be described thus: Toxicity in mouse assessed as tail bleeding time at 200 mg/kg, po after 90 mins. Type of series: organism-based. The arrangement: dose 200 mg/kg, route oral. The following applies: in vivo, 1.5 h. The procedure, abridged: (§2)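 Male mice (18–22 g) were dosed orally, and bleeding time was recorded before dosing and at each post-dose time. Each mouse was held in a tube with its tail protruding, and a 2 mm tail cut was made. Blood was wiped away with tissue every 30 s until bleeding ceased, and the time was recorded. The comparison group received NS.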

Series [5] has as its system Mus musculus. As to the kind of experiment: Toxicity in mouse assessed as tail bleeding time at 200 mg/kg, po after 45 mins. It counts as organism-based. The arrangement: dose 200 mg/kg, route oral. The following applies: in vivo, 0.75 h. The procedure, abridged: as §2
In series [6] the test system is Mus musculus. As to the kind of experiment: Toxicity in mouse assessed as tail bleeding time at 200 mg/kg, po after 60 mins. Details: dose 200 mg/kg, route oral. It counts as organism-based. The following applies: in vivo, 1 h. The method in brief: as §2
The subject of series [7] is Mus musculus. The series can be described thus: Inhibition of xylene-induced ear edema in Kunming mouse at 20 mg/kg, po after 2 hrs relative to control. It counts as functional. The procedure, abridged: as §1
Series [8] relates to Mus musculus. As to the kind of experiment: Toxicity in mouse assessed as tail bleeding time at 200 mg/kg, po after 30 mins. The following applies: in vivo, 0.5 h. Details: dose 200 mg/kg, route oral. It counts as organism-based. The method in brief:
as §2

This passage reports Activity and inhibition in vivo results from ChEMBL document CHEMBL1149585, “Toward the development of chemoprevention agents. Part 1: Design, synthesis, and anti-inflammatory activities of a new class of 2,5-disubstituted-dioxacycloalkanes” (Bioorg Med Chem, 2007).

On to `O=C(Cc1ccccc1)NC(CO)CCCO` (single isomer, unassigned), for which the Activity in series [1] amounted to 3.53 mg.

For the molecule `O=Cc1cccc([N+](=O)[O-])c1` [3-NITROBENZALDEHYDE], in series [1], the Activity was found to be 3.5 mg.

Consider `O=C(Cc1ccccc1)NC(CO)CCO` (single isomer, unassigned), for which the Activity in series [1] worked out at 3.44 mg.

As for `C[C@@H](O)[C@H](CO)NC(=O)c1ccccc1`, the Activity in series [1] amounted to 3.32 mg.

In the case of `Cc1ccc(C=O)cc1`, in series [1], the Activity is listed as 3.72 mg.

For the molecule `O=Cc1ccccc1` [BENZALDEHYDE], the Activity in series [1] was determined as 3.45 mg.

`O=C(N[C@H](CO)CCCO)c1ccccc1`: the Activity in series [1] is 3.38 mg.

Molecule `CC(=O)Oc1ccccc1C(=O)O` [ASPIRIN] returned an inhibition in vivo at 30 mg/kg in series [2] of 40.7%. Moreover, the Activity in series [3] was 1.85 mg.

With `O=C(Cc1ccccc1)N[C@H]1CO[C@H](c2cccc([N+](=O)[O-])c2)OC1`, the Activity in series [4] was 118.6 s; in series [5] it was 118.5 s; in series [6], 119.2 s; in series [8], 117.7 s. In series [7], this molecule yielded an inhibition in vivo at 20 mg/kg of 42.6%.

`O=Cc1ccc(Cl)cc1`: in series [1], the Activity is recorded as 3.8 mg.

Turning to `C[C@@H]1O[C@@H](c2ccc(Cl)cc2)OC[C@H]1NC(=O)c1ccccc1`, the Activity in series [4] stood at 118.7 s; in series [5], 118.9 s; in series [6], 118.5 s; in series [8], 118.3 s. The molecule also displayed an inhibition in vivo at 20 mg/kg in series [7] of 56.4%.

Turning to `C[C@@H]1O[C@@H](c2cccc([N+](=O)[O-])c2)OC[C@H]1NC(=O)c1ccccc1`, the Activity is 118.3 s in series [4], 119.2 s in series [5], 117.4 s in series [6] and 118.9 s in series [8]. In series [7], the inhibition in vivo at 20 mg/kg came to 42%.

Take `O=C(Cc1ccccc1)NC(CO)CO`: the Activity in series [1] is reported as 3.88 mg.

Consider `O=C(Cc1ccccc1)N[C@H]1CO[C@@H](c2ccccc2)OC1`, for which the Activity was 118.9 s in series [4], 119.3 s in series [5], 117.8 s in series [6] and 118.5 s in series [8]. In addition, 20 mg/kg produced 38.5% inhibition in vivo in series [7].

Regarding `O=C(Cc1ccccc1)N[C@H]1CO[C@H](c2ccc(Cl)cc2)OC1`, the Activity amounted to 118.4 s in series [4], 119.2 s in series [5], 119.5 s in series [6] and 117.9 s in series [8]. The molecule also gave an inhibition in vivo at 20 mg/kg in series [7] of 42%.

With `C[C@@H]1O[C@H](c2ccc([N+](=O)[O-])cc2)OC[C@H]1NC(=O)c1ccccc1`, the Activity in series [4] amounted to 119 s; in series [5], 118.1 s; in series [6], 118.8 s; in series [8], 117.8 s. The molecule also registered an inhibition in vivo at 20 mg/kg in series [7] of 55.4%.

For the molecule `C[C@@H]1O[C@@H](c2cccc([N+](=O)[O-])c2)OC[C@H]1NC(=O)Cc1ccccc1`, the Activity in series [4] came out at 118.6 s; in series [5], 118.7 s; in series [6], 118.5 s; in series [8] it was 120.1 s. The same molecule registered an inhibition in vivo at 20 mg/kg in series [7] of 47.1%.

Take `C[C@@H]1O[C@H](c2ccccc2)OC[C@H]1NC(=O)Cc1ccccc1`: the Activity in series [4] turned out to be 117.9 s; in series [5], 119 s; in series [6], 118.6 s; in series [8] it was 118.5 s. The molecule also displayed an inhibition in vivo at 20 mg/kg in series [7] of 41.3%.

In the case of `Cc1ccc([C@@H]2OC[C@@H](NC(=O)c3ccccc3)[C@H](C)O2)cc1`, the Activity stood at 117.7 s in series [4], 118.5 s in series [5], 118.9 s in series [6] and 120.4 s in series [8]. In series [7], this molecule yielded an inhibition in vivo at 20 mg/kg of 44.9%.

As for `O=C(N[C@H]1CO[C@H](c2ccc([N+](=O)[O-])cc2)OC1)c1ccccc1`, the Activity in series [4] came out at 118.9 s; in series [5], 117.7 s; in series [6] it was 118.6 s; in series [8], 119.5 s. The inhibition in vivo at 20 mg/kg in series [7] came to 48.7%.

On to `O=C(N[C@H](CO)CCO)c1ccccc1`, for which, in series [1], the Activity stood at 4.01 mg.

As for `O=C/C=C/c1ccccc1`, the Activity in series [1] is recorded as 3.4 mg.

In the case of `O=Cc1ccc([N+](=O)[O-])cc1`, the Activity in series [1] is 3.39 mg.

For the molecule `O=C(Cc1ccccc1)N[C@H]1CO[C@H](c2ccccc2)OC1`, the Activity in series [4] stood at 118.9 s; in series [5], 119.3 s; in series [6] it was 117.8 s; in series [8] it was 118.5 s. Moreover, the inhibition in vivo at 20 mg/kg in series [7] is 37.8%.

For `C[C@H]1O[C@@H](c2ccc(Cl)cc2)OC[C@H]1NC(=O)Cc1ccccc1`, the Activity in series [4] came out at 119 s; in series [5], 119.6 s; in series [6], 118.6 s; in series [8] it was 118.4 s. In series [7], this molecule yielded an inhibition in vivo at 20 mg/kg of 46.4%.

For the molecule `C[C@@H]1O[C@@H](c2ccc([N+](=O)[O-])cc2)OC[C@H]1NC(=O)c1ccccc1`, the Activity in series [4] amounted to 118.9 s; in series [5], 119.2 s; in series [6], 117.2 s; in series [8], 118.4 s. In series [7], the inhibition in vivo at 20 mg/kg amounted to 57.4%.

Consider `O=C(N[C@H]1CO[C@@H](c2ccc([N+](=O)[O-])cc2)OC1)c1ccccc1`, for which the Activity is 119.4 s in series [4], 118.7 s in series [5], 120.6 s in series [6] and 119.4 s in series [8]. The molecule further came in with an inhibition in vivo at 20 mg/kg in series [7] of 44.2%.

On to `O=C(NC(CO)CO)c1ccccc1`, for which, in series [1], the Activity came out at 3.25 mg.

Turning to `C[C@@H]1O[C@H](c2cccc([N+](=O)[O-])c2)OC[C@H]1NC(=O)Cc1ccccc1`, the Activity came to 118.6 s in series [4], 118.7 s in series [5], 118.5 s in series [6] and 120.1 s in series [8]. The molecule also displayed an inhibition in vivo at 20 mg/kg in series [7] of 46.5%.

Consider `CC(O)C(CO)NC(=O)Cc1ccccc1` (single isomer, unassigned), for which the Activity in series [1] worked out at 3.35 mg.

In general, inhibition in vivo refers to the percentage by which the read-out fell short of the control. Low readings indicate a weak effect, high ones a strong effect.
